Experimental data gathered from unrelated publications.
Each line is one published result; the experiments were not run side by side.
Target: MAP kinase-activated protein kinase 2 (MAPKAPK2, Homo sapiens, UniProt P49137)

SMILES	observed	mode	technique	tested at	measurement	value
Cn1cncc1[C@@](O)(COc1ccc(C#N)cc1-c1ccc(OC(F)(F)F)cc1)c1ccc(C#N)cc1	cell-free assay	–	competition with immobilised ligand	1 µM	remaining binding	61%
Nc1ncc(-c2nc(N3CCOCC3)nc(N3CCOCC3)n2)c(C(F)F)n1	binding	–	competition with immobilised ligand	10 µM	remaining binding	85%
Cc1nn(C)cc1-c1nc2c(N3CCN(Cc4ccc(Cl)cc4)CC3)c(Cl)cnc2[nH]1	binding	–	competition with immobilised ligand	1 µM	remaining binding	100%
C#Cc1n[nH]c2c(-c3cn(C(C)c4ccccn4)c(=O)[nH]c3=O)cc(F)cc12 (centres unmarked)	enzyme activity	inhibitor	–	1 µM	inhibition	13.1%
CC(C)(C)c1cc(C=C(C#N)C#N)cc(Br)c1O	enzyme activity	inhibitor	–	0.5 µM	remaining activity	92.3%
Cn1cc(-c2cccc(N3CCc4c(sc5c4CC(C)(C)C5)C3=O)c2CO)cc(Nc2ccncn2)c1=O	enzyme activity	inhibitor	–	1 µM	inhibition	-5%
COc1cc(Cl)c(C(=O)N[C@@H](CN[C@H]2CC[C@@H](N)CC2)Cc2ccc(C#N)cc2)cc1-c1ccc(CN[C@H](C)c2ccc(C)cc2)o1	enzyme activity	inhibitor	–	1 µM	remaining activity	107%
Cn1cc(-c2cc(F)cc(N3CCn4c(cc5c4CCCC5)C3=O)c2CO)cc(Nc2ccc(N3CCN(C4COC4)CC3)cn2)c1=O	enzyme activity	inhibitor	–	0.1 µM	inhibition	5%
O=c1[nH]c2ccccc2n1C1CCN(Cc2ccc(-c3[nH]c4cc5ncnc5cc4nc3-c3ccccc3)cc2)CC1	cell-free assay	–	–	0.5 µM	remaining signal	98.7%
COc1cc(Nc2ncc(F)c(Nc3ccc4c(n3)NC(=O)C(C)(C)O4)n2)cc(OC)c1OC	binding	–	–	10 µM	inhibition	0%
COc1ncccc1-c1cnn2ccc(N3CCN(C(=O)OC(C)C)CC3)nc12	binding	–	competition with immobilised ligand	1 µM	remaining binding	100%
